# Assay results taken from ChEMBL document CHEMBL1208732, “Addressing PXR liabilities of phthalazine-based hedgehog/smoothened antagonists using novel pyridopyridazines” (Bioorg Med Chem Lett, 2010).
# Key:
# [1] = Metabolic stability in rat liver microsomes assessed as compound turn over after 30 mins; assay type: ADME, Microsome; conditions: read-out: Activity
# How it was run: (§1)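 Percent turnover of compound within 30 min in human or rat liver microsome homogenates.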
# [2] = Metabolic stability in human liver microsomes assessed as compound turn over after 30 mins; assay type: ADME, Microsome; conditions: read-out: Activity; how it was run: as §1
# [3] = target: T1, Nuclear receptor subfamily 1 group I member 2 (Homo sapiens, UniProt O75469); assay: Activation of human PXR expressed in HepG2 cells assessed as luciferase activity at 2 uM by chemiluminescence assay relative to rifampin; assay type: cell-based; conditions: hepg2, 2 µM
# T1 sequence (O75469 whole entry): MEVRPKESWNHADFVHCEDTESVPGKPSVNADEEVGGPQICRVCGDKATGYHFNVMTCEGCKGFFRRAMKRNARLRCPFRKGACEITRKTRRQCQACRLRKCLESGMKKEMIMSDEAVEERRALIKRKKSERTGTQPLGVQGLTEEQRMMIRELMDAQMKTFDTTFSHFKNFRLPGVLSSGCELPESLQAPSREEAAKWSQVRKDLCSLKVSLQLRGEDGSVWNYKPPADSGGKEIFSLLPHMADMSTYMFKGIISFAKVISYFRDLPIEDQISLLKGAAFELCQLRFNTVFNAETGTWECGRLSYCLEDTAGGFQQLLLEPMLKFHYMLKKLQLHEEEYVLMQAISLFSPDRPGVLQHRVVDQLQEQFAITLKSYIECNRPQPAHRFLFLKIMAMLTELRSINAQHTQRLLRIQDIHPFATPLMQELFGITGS
# How it was run: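 HepG2 cells transfected with a luciferase reporter construct driven by human PXR cDNA. Luciferase activity read by chemiluminescence and expressed as percent of the rifampin control.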
# Protein smoothened [4] = target: Protein smoothened (Homo sapiens, UniProt Q99835); assay: Antagonist activity at human Smo receptor in HEPM cells assessed as inhibition of Gli expression after 24 hrs by quantigene assay; assay type: functional, cell-based
# Sequence of Protein smoothened (Homo sapiens, UniProt Q99835) (Q99835 whole entry): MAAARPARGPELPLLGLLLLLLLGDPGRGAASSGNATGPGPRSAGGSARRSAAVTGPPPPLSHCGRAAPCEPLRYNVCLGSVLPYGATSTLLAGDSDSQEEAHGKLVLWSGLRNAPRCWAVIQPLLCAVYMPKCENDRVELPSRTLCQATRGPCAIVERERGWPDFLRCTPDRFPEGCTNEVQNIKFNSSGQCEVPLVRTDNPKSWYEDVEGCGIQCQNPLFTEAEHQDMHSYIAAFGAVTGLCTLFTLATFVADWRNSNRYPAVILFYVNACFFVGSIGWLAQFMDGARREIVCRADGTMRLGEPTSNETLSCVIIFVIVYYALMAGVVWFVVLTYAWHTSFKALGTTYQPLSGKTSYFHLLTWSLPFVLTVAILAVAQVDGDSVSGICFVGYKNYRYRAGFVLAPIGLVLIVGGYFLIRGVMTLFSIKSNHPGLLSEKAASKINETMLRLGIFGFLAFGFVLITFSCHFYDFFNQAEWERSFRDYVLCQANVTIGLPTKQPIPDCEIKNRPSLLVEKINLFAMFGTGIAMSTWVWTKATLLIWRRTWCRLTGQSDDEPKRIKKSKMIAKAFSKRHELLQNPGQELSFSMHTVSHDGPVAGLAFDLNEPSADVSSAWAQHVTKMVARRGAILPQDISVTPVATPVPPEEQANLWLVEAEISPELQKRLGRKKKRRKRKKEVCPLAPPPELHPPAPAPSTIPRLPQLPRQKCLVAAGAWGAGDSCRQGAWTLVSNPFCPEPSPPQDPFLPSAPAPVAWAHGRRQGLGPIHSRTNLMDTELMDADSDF
# How it was run: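 HEPM cells incubated with compound in MEM with 0.5% charcoal-dextran treated FBS and […] myristoylated mouse Shh protein. GLI expression measured 24 h after adding compound and Shh, using a Quantigene assay.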
# Mus musculus [5] = assay: AUC in mouse at 2 mg/kg, po; assay type: ADME, organism-based, Plasma; set-up: dose 2 mg/kg, route oral; conditions: in vivo
# How it was run: (§2)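 Pharmacokinetics measured in rat or mouse, with intravenous dosing at 0.5 mg/kg and oral dosing at 2 mg/kg. Reported parameters are iv clearance, Vdss, oral AUC and %F.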
# [6] = Clearance in rat at 0.5 mg/kg, iv; assay type: ADME, organism-based; set-up: dose 0.5 mg/kg, route intravenous; conditions: in vivo; how it was run: as §2
# Protein smoothened [7] = target: Protein smoothened (Mus musculus, UniProt P56726); assay: Antagonist activity at mouse cloned Smo receptor expressed in NIH-3T3 cells co expressing Gli1 binding site after 15 hrs by luciferase reporter gene assay; assay type: cell-based, NIH3T3
# Sequence of Protein smoothened (Mus musculus, UniProt P56726) (P56726 whole entry): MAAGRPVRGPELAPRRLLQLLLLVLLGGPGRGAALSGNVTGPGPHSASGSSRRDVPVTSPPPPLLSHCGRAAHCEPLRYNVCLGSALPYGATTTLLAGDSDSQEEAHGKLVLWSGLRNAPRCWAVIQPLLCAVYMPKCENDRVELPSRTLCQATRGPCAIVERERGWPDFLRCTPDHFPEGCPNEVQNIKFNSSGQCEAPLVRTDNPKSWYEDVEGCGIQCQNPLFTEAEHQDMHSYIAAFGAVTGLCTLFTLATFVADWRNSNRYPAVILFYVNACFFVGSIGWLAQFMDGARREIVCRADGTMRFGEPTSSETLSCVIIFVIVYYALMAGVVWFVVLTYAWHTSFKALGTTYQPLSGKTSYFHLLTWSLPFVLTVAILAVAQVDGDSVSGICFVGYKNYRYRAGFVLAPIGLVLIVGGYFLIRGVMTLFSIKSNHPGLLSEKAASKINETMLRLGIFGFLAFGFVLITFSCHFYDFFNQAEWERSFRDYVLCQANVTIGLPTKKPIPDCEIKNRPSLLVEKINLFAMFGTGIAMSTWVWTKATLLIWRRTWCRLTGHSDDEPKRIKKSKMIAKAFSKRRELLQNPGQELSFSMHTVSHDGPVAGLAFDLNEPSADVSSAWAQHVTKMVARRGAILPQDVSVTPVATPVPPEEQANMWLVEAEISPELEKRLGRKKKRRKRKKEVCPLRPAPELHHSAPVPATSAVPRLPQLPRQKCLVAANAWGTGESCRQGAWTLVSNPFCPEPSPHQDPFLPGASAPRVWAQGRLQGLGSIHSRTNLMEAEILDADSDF
# How it was run: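 Stable NIH-3T3 clone carrying a luciferase reporter (pGL4.16) with five consensus Gli1 binding sites. Cells incubated 15 h with compound in Optimem with 0.5% charcoal-dextran treated FBS and […] myristoylated mouse Shh. Luciferase read with Bright-Glo on a luminometer. Threefold dilution series, run in quadruplicate.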
# Mus musculus [8] = assay: Oral bioavailability in mouse at 2 mg/kg; assay type: ADME, organism-based; conditions: in vivo; how it was run: as §2
# [9] = Volume of distribution at steady state in rat at 0.5 mg/kg, iv and 2 mg/kg, po; assay type: ADME, organism-based; conditions: in vivo, read-out: Vdss; how it was run: as §2
# [10] = AUC in rat at 2 mg/kg, po; assay type: ADME, organism-based; set-up: dose 2 mg/kg, route oral; conditions: plasma; how it was run: as §2
# [11] = Fraction unbound in mouse plasma by ultra centrifugation method; assay type: ADME, cell-free
# Mus musculus [12] = assay: Clearance in mouse at 0.5 mg/kg, iv; assay type: ADME, organism-based; set-up: dose 0.5 mg/kg, route intravenous; conditions: in vivo; how it was run: as §2
# [13] = Volume of distribution at steady state in mouse at 0.5 mg/kg, iv and 2 mg/kg, po; assay type: ADME, organism-based; conditions: in vivo, read-out: Vdss; how it was run: as §2
# Mus musculus [14] = assay: Reduction of Gli1 expression in po dosed NOD-SCID mouse skin after 6 hrs by RT-PCR analysis; assay type: functional, organism-based
# How it was run: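 Female NOD-Scid mice aged 5–8 weeks had one hind flank shaved, then regrown hair removed with wax strips 4 days later. After 5 days mice were dosed orally with compound or vehicle, and skin was harvested 6 h post-dose into RNALater. Tissue homogenized and RNA purified. Four mice per group, two samples per animal, analysed by Dunnett's method.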
# [15] = Oral bioavailability in rat at 2 mg/kg; assay type: ADME, organism-based; conditions: in vivo; how it was run: as §2
SMILES,metabolised at 0.5 h [1],metabolised at 0.5 h [2],Activity [3],IC50 (Protein smoothened [4]),also measured
C[C@@H]1CN(C(=O)c2ccccc2)CCN1c1nnc(-c2ccc(N3CCOCC3)cc2)c2ccccc12,28%,19%,6.6%,21 nM,–
C[C@@H]1CN(C(=O)c2ccccc2)CCN1c1nnc(-c2ccccc2)c2cccnc12,–,56%,5.7%,16 nM,–
C[C@@H]1CN(C(=O)c2ccccc2)CCN1c1nnc(-c2ccccc2)c2cnccc12,–,30%,7.5%,12 nM,–
C[C@@H]1CN(C(=O)c2ccccc2)CCN1c1nnc(-c2cncnc2)c2ccccc12,< 10%,< 10%,7.1%,> 1000 nM,–
C[C@@H]1CN(C(=O)c2ccccc2)CCN1c1nnc(-n2cccc2)c2ccccc12,63%,54%,12%,8.7 nM,–
C[C@@H]1CN(C(=O)c2ccccc2)CCN1c1nnc(-c2ccccc2)c2ncccc12,–,13%,4.1%,66 nM,–
C[C@@H]1CN(C(=O)c2ccccc2)CCN1c1nnc(-c2ncco2)c2ccccc12,22%,< 10%,7.8%,> 1000 nM,–
C[C@@H]1CN(C(=O)c2ccccc2)CCN1c1nnc(-c2ccc(C(F)(F)F)cc2)c2ccncc12,< 10%,10%,9%,1 nM,AUC (Mus musculus [5]): 3500 ng·h/mL; clearance [6]: 7.67 mL/min/kg; IC50 (Protein smoothened [7]): 0.7 nM; F (Mus musculus [8]): 46%; Vd [9]: 3.5 L/kg; AUC [10]: 3300 ng·h/mL; fraction unbound [11]: 0.035; CL (Mus musculus [12]): 10.7 mL/min/kg; Vd [13]: 2 L/kg; EC50 (Mus musculus [14]): 460 nM; bioavailability [15]: 73%
O=C(c1ccccc1)N1CCN(c2nnc(-c3ccccc3)c3ccccc23)CC1,39%,–,12%,–,–
C[C@@H]1CN(C(=O)c2ccccc2)CCN1c1nnc(-c2ccccc2)c2ccncc12,–,13%,4.9%,5.8 nM,clearance [6]: 7.5 mL/min/kg; IC50 (Protein smoothened [7]): 3 nM; Vd [9]: 1.4 L/kg; AUC [10]: 1600 ng·h/mL; bioavailability [15]: 35%
C[C@@H]1CN(C(=O)c2ccccc2)CCN1c1nnc(-n2ccnc2)c2ccccc12,16%,< 10%,3.7%,> 1000 nM,–
C[C@@H]1CN(C(=O)c2ccccc2)CCN1c1nnc(-c2ccccn2)c2ccccc12,17%,12%,16%,57 nM,–
O=C(c1ccccc1)N1CCN(c2nnc(-c3ccc(Cl)c(Cl)c3)c3ccccc23)CC1,13%,–,48%,–,–
C[C@@H]1CN(C(=O)c2ccccc2)CCN1c1nnc(-n2ccc3ccccc32)c2ccccc12,72%,55%,74%,8 nM,–

# Continued, in another order:
metabolised at 0.5 h [1],metabolised at 0.5 h [2],Activity [3],IC50 (Protein smoothened [4]),SMILES,also measured
< 10%,< 10%,2.7%,> 1000 nM,C[C@@H]1CN(C(=O)c2ccccc2)CCN1c1nnc(-c2ccc(C(=O)O)cc2)c2ccccc12,–
21%,< 10%,61%,12 nM,C[C@H]1CN(C(=O)c2ccccc2)CCN1c1nnc(-c2ccc(F)cc2)c2ccccc12,–
16%,19%,23%,79 nM,C[C@@H]1CN(C(=O)c2ccccc2)CCN1c1nnc(-c2cccnc2)c2ccccc12,–
–,–,81%,–,C[C@@H]1CN(C(=O)c2ccccc2)CCN1c1nnc(-c2ccc(C(F)(F)F)cc2)c2ccccc12,AUC [10]: 1200 ng·h/mL; fraction unbound [11]: 0.06
36%,11%,25%,25 nM,C[C@@H]1CN(C(=O)c2ccccc2)CCN1c1nnc(-c2ccncc2)c2ccccc12,–
> 95%,> 95%,6.1%,3.3 nM,CC(=O)Oc1ccc(-c2nnc(N3CCN(C(=O)c4ccccc4)C[C@H]3C)c3ccccc23)cc1,–
< 10%,< 10%,5.9%,19 nM,C[C@@H]1CN(C(=O)c2ccccc2)CCN1c1nnc(-c2ccc(C(N)=O)cc2)c2ccccc12,–
15%,–,3%,–,C[C@@H]1CN(C(=O)c2ccccc2)CCN1c1nnc(-c2ccc(CO)cc2)c2ccccc12,clearance [6]: 95 mL/min/kg; Vd [9]: 1.8 L/kg
–,–,17%,–,C[C@@H]1CN(C(=O)c2ccccc2)CCN1c1nnc(-c2ccc(N(C)C)cc2)c2ccccc12,–
10%,10%,2.7%,4.8 nM,C[C@@H]1CN(C(=O)c2ccccc2)CCN1c1nnc(-c2ccc(CC(N)=O)cc2)c2ccccc12,clearance [6]: 18.3 mL/min/kg; Vd [9]: 1.4 L/kg; AUC [10]: 460 ng·h/mL; bioavailability [15]: 22%
12%,–,30%,–,C[C@@H]1CN(C(=O)c2ccccc2)CCN1c1nnc(-c2ccccc2)c2ccccc12,clearance [6]: 4.67 mL/min/kg; Vd [9]: 1.7 L/kg; AUC [10]: 1800 ng·h/mL; bioavailability [15]: 15%
< 10%,< 10%,32%,–,C[C@H]1CN(C(=O)c2ccccc2)CCN1c1nnc(-c2ccccc2)c2ccccc12,–
